Activity calls are given as the source filed them. The rule behind the calls is not given here.
How the values were obtained:
Format in all cases: functional, cell-based
[1] = Induction of ROS production in HFF1 cells at 2 uM after 3 hrs by DCF-DA staining-based fluorescence assay relative to DMSO treated control; settings: Homo sapiens, HFF-1
Outline: (§1)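 HFF-1 fibroblasts were grown on cover glass at 1 × 10⁶ per well for 18–24 h and exposed to compound for 3 h. They were then stained with 10 μM DCF-DA for 30 min. Cells were fixed in 4% formaldehyde for 20 min, PBS-washed and imaged by fluorescence microscopy.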

[2] = Induction of ROS production in HFF1 cells at 10 uM after 3 hrs by DCF-DA staining-based fluorescence assay relative to DMSO treated control; settings: Homo sapiens, HFF-1; outline: as §1
A549 [3] = assay: Induction of ROS production in human A549 cells after 3 hrs by DCF-DA staining-based fluorescence assay
Outline: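 For probe imaging, A549 cells were seeded on cover glass at 1 × 10⁶ per well and grown 18–24 h. They were treated for 3 h, then stained 30 min with 10 μM DCF-DA, DHE or APF. Cells were fixed in 4% formaldehyde for 20 min, washed twice with PBS and viewed by fluorescence microscopy.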

A549 [4] = assay: Increase in oxidized […] level in human A549 cells at 10 uM after 4 hrs by luminescence assay
Outline: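 Cellular GSH and GSSG levels were measured in A549 cells after 4 h of compound treatment.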

A549 [5] = assay: Induction of phosphorylation of JNK1/2 in human A549 cells at 1 to 10 uM after 3 hrs by Western blot analysis in presence of 10 mM NAC
Outline: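 NAC dependence of kinase phosphorylation. A549 or HCT-116 cells were pretreated with 10 mM NAC for 2 h, then treated with compound at 10 μM for 3 h. Phospho-Akt, JNK, p38 and ERK1/2 were assessed by western blot of RIPA lysates with ECL detection.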

A549 [6] = assay: Induction of apoptosis in human A549 cells assessed as increase in p53 level after 48 hrs by Western blot analysis
Outline: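 Western blotting. Cells were seeded at 6 × 10⁵ per 60 mm dish overnight, then treated with a dose series at 37 °C in 5% CO2 for 48 h. RIPA lysates were BCA-quantified and 25–50 μg was resolved by SDS-PAGE onto PVDF. Membranes were blocked in TBS/T with 5% milk, probed with primary antibody overnight at 4 °C and HRP secondary at 1:2000 for 1 h, and detected by ECL.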

A549 [7] = assay: Induction of apoptosis in human A549 cells at 10 uM after 48 hrs by FACS analysis
HCT-116 = assay: Induction of apoptosis in human HCT116 cells at 10 uM after 48 hrs by FACS analysis

Structure (SMILES)	Activity [1]	Activity [2]	Activity (A549 [3])	Activity (A549 [4])	Activity (A549 [5])	Activity (A549 [6])	Activity (A549 [7])	Activity (HCT-116)
CCCCCC/C=C\CCCCCCCCCc1cc(O)cc(OC)c1O	inactive	inactive	Active	Active	inactive	Dose-dependent effect		
CCCCCC/C=C\CCCCc1cc(O)cc(OC)c1O					inactive	Dose-dependent effect	Active	Active

Source: ChEMBL document CHEMBL3425457, “Identification of Novel ROS Inducers: Quinone Derivatives Tethered to Long Hydrocarbon Chains” (J Med Chem, 2015)
